Assay results gathered from unrelated publications.
Compare with care: the assays were run in different laboratories.
Target: Ephrin type-A receptor 1 (EPHA1, Homo sapiens, UniProt P21709)
Sequence (P21709 26-976, as in one of the studies): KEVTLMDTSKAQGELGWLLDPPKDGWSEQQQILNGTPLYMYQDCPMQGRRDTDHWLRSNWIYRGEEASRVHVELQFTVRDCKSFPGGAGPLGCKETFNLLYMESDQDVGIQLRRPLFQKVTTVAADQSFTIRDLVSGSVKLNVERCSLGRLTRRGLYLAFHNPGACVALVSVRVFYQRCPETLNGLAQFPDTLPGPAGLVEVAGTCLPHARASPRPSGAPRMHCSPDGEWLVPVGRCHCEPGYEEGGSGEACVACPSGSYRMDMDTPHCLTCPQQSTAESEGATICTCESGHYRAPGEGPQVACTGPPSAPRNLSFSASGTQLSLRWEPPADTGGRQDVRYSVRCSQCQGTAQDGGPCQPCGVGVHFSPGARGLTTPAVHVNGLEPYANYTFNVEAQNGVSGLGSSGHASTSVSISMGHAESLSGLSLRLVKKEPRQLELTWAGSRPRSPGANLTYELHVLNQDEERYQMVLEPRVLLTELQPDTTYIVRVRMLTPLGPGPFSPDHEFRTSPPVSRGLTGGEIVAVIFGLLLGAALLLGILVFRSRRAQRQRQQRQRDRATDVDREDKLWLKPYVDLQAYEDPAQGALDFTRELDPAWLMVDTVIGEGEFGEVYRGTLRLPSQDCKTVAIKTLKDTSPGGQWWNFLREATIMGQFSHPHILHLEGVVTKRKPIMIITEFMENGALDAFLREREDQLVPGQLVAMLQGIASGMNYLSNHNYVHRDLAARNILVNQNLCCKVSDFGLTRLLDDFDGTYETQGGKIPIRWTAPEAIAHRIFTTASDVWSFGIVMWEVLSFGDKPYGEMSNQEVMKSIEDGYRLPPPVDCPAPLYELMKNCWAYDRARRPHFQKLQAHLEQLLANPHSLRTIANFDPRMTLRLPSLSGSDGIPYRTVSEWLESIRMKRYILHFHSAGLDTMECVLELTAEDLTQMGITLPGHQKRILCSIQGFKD

SMILES | observed | method | tested at | remaining binding [%]
COc1ccnn2ncc(-c3ccnc(N(C)C)n3)c12 | binding | – | 1 µM | 100
O=C(NCCCN1CCOCC1)c1ccc(Nc2nccc(-c3cc4ccccc4s3)n2)cc1 | binding | competition with immobilised ligand | 1 µM | 44
CNC(=O)[C@@H]1CC[C@@H](n2c(-c3ccc4cnccc4c3)nc3ccc(C(=O)NCc4cccc(C(N)=O)c4)cc32)C1 | binding | competition with immobilised ligand | 1 µM | 100
CN(C)c1ncc(F)c(-c2cnn3ncccc23)n1 | binding | – | 1 µM | 98
Nc1ncc2c(n1)-c1c([nH]c3ccc(C#CC4CC4)cc13)CCCC2 | binding | competition with immobilised ligand | 1 µM | 89
CNC(=O)Nc1ccc2c(c1)CC[C@@]21OC(=O)N(CC(=O)N(Cc2ccc(F)cc2)[C@@H](C)C(F)(F)F)C1=O | cell-free assay | competition with immobilised ligand | 1 µM | 88
O=C(NCCCN1CCOCC1)c1ccc(Nc2ncc(Cl)c(-c3ccc(Cl)s3)n2)cc1 | binding | competition with immobilised ligand | 1 µM | 46
CC(C)CC(=O)N1CCc2nc(-c3ccc(Br)cc3)nc(N(C)Cc3ccccc3)c2C1 | cell-free assay | competition with immobilised ligand | 0.1 µM | 100
CN(c1nccc(-c2cnn3ncccc23)n1)C1CC1 | binding | – | 1 µM | 99
O=C(NCC1CCOCC1)c1n[nH]cc1NC(=O)c1c(F)cccc1F | binding | competition with immobilised ligand | 1 µM | 100
N[C@@H]1CCN(c2nccc(-c3cnn4ncccc34)n2)C1 | binding | – | 1 µM | 100
COc1ccc2cc(OCC3(C(=O)O)CN(C(=O)c4ccc(F)cc4)C3)ccc2c1 | cell-free assay | competition with immobilised ligand | 1 µM | 83
c1cnn2ncc(-c3ccnc(N4CCC45COC5)n3)c2c1 | binding | – | 1 µM | 89
Cc1nc(Cc2cccc(C(F)(F)F)c2)sc1-c1ccc(C(N)=O)nc1 | cell-free assay | competition with immobilised ligand | 1 µM | 81
O=C(c1ccc(Nc2nccc(-c3cc4ccccc4s3)n2)cc1)N1CCC(N2CCCC2)CC1 | binding | competition with immobilised ligand | 1 µM | 32
CC(=O)C1=C(C)N(c2cccc(C(F)(F)F)c2)C(=O)N[C@@H]1c1ccc(C#N)nc1 | cell-free assay | competition with immobilised ligand | 1 µM | 100
C[C@@H](c1ccc(-n2cnc3c(N)ncnc32)cc1)N1CCc2nn(C)c(Cc3ccccc3)c2C1=O | binding | competition with immobilised ligand | 0.1 µM | 87
COc1cnc(Nc2cccc(S(N)(=O)=O)c2)nc1N1CCN(c2ccccc2)CC1 | binding | competition with immobilised ligand | 1 µM | 100
CNCc1ccccc1-c1csc([C@@H](C)Nc2nc(C)nc3cc(OC)c(OC)cc23)c1 | cell-free assay | competition with immobilised ligand | 1 µM | 79
C[C@H]1CCN(c2nccc(-c3cnn4ncccc34)n2)C1 | binding | – | 1 µM | 84
